According to ChEMBL document CHEMBL1158563, “Identification of benzimidazole-based inhibitors of the mitogen activated kinase-5 signaling pathway” (2010):

Target: T1, Dual specificity mitogen-activated protein kinase kinase 5 (Homo sapiens) (UniProt Q13163)
T1 sequence (whole entry): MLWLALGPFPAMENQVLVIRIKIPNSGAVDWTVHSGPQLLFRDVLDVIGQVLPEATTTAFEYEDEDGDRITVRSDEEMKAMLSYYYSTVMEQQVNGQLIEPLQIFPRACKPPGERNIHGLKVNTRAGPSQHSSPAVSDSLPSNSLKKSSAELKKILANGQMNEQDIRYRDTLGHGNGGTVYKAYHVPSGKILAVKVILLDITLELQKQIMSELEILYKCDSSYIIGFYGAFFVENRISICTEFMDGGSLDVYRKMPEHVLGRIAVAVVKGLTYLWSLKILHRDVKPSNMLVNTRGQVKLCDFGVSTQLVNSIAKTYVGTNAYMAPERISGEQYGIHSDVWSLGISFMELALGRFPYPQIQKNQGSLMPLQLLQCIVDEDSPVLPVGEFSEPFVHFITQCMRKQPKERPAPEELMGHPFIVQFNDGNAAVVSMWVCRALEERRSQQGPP
Assay: Inhibition of EGF-induced MEK5-mediated ERK5 phosphorylation in human HEK293 cells at 10 uM treated after 30 mins EGF challenge measured after 30 mins by Western blot analysis relative to control
Assay type: cell-based
Set-up: scale not given: the % may be the effect or the level left
Procedure, shortened: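 HEK293 cells were grown in medium with 10% heat-inactivated FBS and 0.5% penicillin/streptomycin at 37 °C, 5% CO2. They were stimulated with 50 ng/mL EGF, then given 10 µM compound (final) 30 min later, and lysed 30 min after that in 1% Triton buffer. 60 µg protein was run on 10% SDS gels and blotted for pERK1/2 (1:1000) or pERK5 (1:500).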

| Activity | SMILES |
| --- | --- |
| 136% | COc1cc(NCc2ccccc2)c2ncn(Cc3ccccc3)c2c1 |
| 132% | CCC(CO)Oc1cc(NCc2ccccc2)c2ncn(C3CCCC3)c2c1 (configuration not stated) |
